HEK293 NFkB inh = inhibitors of the PMA/ionomycin-induced NF-kB reporter in HEK293 cells; AID 465; 62,000 tested, 0.21% active; inhibition, % at 3 µM; HEK-293 NF-kB luciferase reporter, luminescence;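 active means inhibition above the mean of all tested compounds plus 3 SD, cut at about 40% in these data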
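Signal: luciferase luminescence; Material: HEK-293 cells with stable firefly luciferase reporter driven by four HIV NF-kB elements; Probe or stimulus: PMA with ionomycin; Replication: tested once; Times: 1 h compound pretreatment, then 16 h stimulation at 37 °C, 5% CO2; Benchmarks: DMSO and 10 µM reference inhibitor; Evaluation: per-plate % inhibition versus controls.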
Jurkat viability = reduces viability or proliferation of Jurkat cells; Jurkat E6.1 viability, ATP luminescence, 48 h; inhibition, % at 4 µM; 56,000 tested, 1.2% active; AID 463;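 active means inhibition above the mean inhibition of all tested compounds plus 3 SD, cut at about 28% in these data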
M1 agonist = agonists of M1 muscarinic receptor; CHO-M1 cells, Fluo-4 calcium fluorescence, agonist mode; stronger effect = higher value; B-score at 10 µM; 64,000 tested, 3% active;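 active means fluorescence rise, raw or as B-score row- and column-corrected plate score, outside the 99.7% band of its plate's samples, either direction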
D1 allo mod = allosteric modulators of human D1 dopamine receptor; P21728; HEK293 D1, CRE-luciferase, dopamine EC30 potentiation; actives deviate in either direction; B-score at 10 µM; 58,000 tested, 5.9% active; AID 641;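 active means luminescence count or its row- and column-corrected plate score outside the 99.7% band of the plate's sample wells, on either side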
hDAT+cocaine = modulates human dopamine transporter uptake under cocaine | Q01959 | LLC-PK1 hDAT cells, [14C]-dopamine uptake with cocaine IC80; actives deviate in either direction | B-score at 10 µM | 110,000 tested, 1.3% active;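 active means Z score or B-score, a plate-position-corrected score, falls beyond the plate's 99.7% confidence bounds, in either direction; inactive means both scores lie inside the 99.7% bounds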
Target sequence (Q01959 whole entry, looked up): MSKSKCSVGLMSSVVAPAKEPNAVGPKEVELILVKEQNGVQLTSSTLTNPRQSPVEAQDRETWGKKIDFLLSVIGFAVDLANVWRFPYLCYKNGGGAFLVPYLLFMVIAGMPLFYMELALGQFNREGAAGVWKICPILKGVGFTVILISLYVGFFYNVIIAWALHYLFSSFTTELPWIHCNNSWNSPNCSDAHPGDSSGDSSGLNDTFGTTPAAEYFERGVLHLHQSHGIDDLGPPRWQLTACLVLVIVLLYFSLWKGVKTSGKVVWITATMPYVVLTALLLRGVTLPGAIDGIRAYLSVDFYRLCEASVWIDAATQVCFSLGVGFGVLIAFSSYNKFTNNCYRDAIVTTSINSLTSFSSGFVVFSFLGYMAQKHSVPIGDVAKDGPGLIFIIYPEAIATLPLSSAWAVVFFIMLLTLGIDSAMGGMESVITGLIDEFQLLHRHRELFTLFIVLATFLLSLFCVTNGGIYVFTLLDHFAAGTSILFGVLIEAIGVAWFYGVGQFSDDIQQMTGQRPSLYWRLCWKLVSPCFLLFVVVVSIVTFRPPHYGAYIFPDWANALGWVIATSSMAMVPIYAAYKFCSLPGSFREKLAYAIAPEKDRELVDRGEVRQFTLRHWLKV
M1 antag = M1 muscarinic receptor (rat) antagonism; 64,000 tested, 3.4% active; B-score at 10 µM; CHO-M1 cells, Fluo-4 calcium, ACh EC80 antagonist mode; stronger effect = lower value; AID 628; P08482;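 active means calcium fluorescence response, raw or row-and-column corrected B-score, differing from the plate sample mean either way at a set confidence level, mostly lower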
D1 PAM confirm = confirmation of human D1 dopamine receptor allosteric modulators; luminescence at 10 µM; AID 642; 2,200 tested, 88% active; shares compounds with D1 allo mod; HEK293 D1 CRE-luciferase, dopamine EC30 potentiation; stronger effect = higher value;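 active means luminescence in either of two replicates above the same-plate mean plus 3 SD of the low-dose dopamine control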
D1 no dopamine = D1 (human) signaling in absence of dopamine; 1,900 tested, 0.8% active; HEK293 D1 CRE-luciferase, luminescence, no dopamine; stronger effect = higher value; shares compounds with D1 allo mod; luminescence at 10 µM; in the data active means luminescence above about 3900
Isoprot counter = alters isoproterenol CRE-luciferase response in HEK293 cells. shares compounds with D1 allo mod. HEK293 D1 CRE-luciferase, isoproterenol EC30 counter-screen. calls only at 10 µM. 2,200 tested, 63% active. AID 647;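 active means luminescence in either replicate above plate mean of wells with a partly effective reference agonist dose plus 3 SD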;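 further: isoproterenol raises cAMP through native beta-adrenoceptor Gs so signal bypasses D1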
Hits are given with their value; – = inactive; · = no result shown; + = active, no number. Hits are enriched below; roughly 7.6% of the tested compounds scored in any of these assays.

SMILES	HEK293 NFkB inh	Jurkat viability	M1 agonist	D1 allo mod	hDAT+cocaine	M1 antag	D1 PAM confirm	D1 no dopamine	Isoprot counter
CCCSc1nc2c(cnn2-c2ccc(C)cc2)c(=O)[nH]1	–	–	–	10.4	–	–	20136	–	+
COCc1cc(C)nc2sc(C(=O)N3CCN(c4ccccc4)CC3)c(N)c12	–	–	–	4.59	–	–	8080	–	–
CN(CCOc1ccc(Cl)cc1)c1ccc(S(=O)(=O)N2CCCCC2)cn1	–	–	–	–	–	–	·	·	·
CC(C)Oc1ccc(C(=O)N(CN2CCCC2=O)c2ccc(F)cc2)cc1	–	–	–	4.5	–	–	–	–	–
CCCCCCS(=O)[C@H]1CS(=O)(=O)C[C@@H]1S(=O)CCCCCC (stereo partly drawn)	–	–	–	·	–	–	·	·	·
O=C(O)C1C2C=CC(C2)C1C(=O)NCc1ccoc1 (stereo not drawn)	–	–	–	·	·	–	·	·	·
N#CC1=C(SCC(=O)Nc2ccccc2)NC(=O)CC1c1ccco1 (stereo not drawn)	·	·	·	·	–	·	·	·	·
O=c1c2cn[nH]c2nc(SCc2ccc3c(c2)OCCO3)n1-c1ccccc1	–	·	–	7.9	–	–	11032	–	+
COc1ccc(NC(=S)NC(NC(=O)c2cccc(Cl)c2)C(Cl)(Cl)Cl)c([N+](=O)[O-])c1 (stereo not drawn)	·	·	·	·	–	·	·	·	·
Cc1sc2nc(SC(C)C)nc(N)c2c1C	–	–	–	13.7	–	–	13552	–	+
CCCCc1nc2n[nH]c(N)c2c2c1CCC2	–	–	–	7.93	–	–	22688	–	+
COc1ccc(-n2c(Cc3cccn3C)nnc2SCC(=O)Nc2ccc(C)cc2C)cc1	–	–	–	17	–	–	–	–	–
CCN1CCc2c(sc(NC(=O)c3ccc(S(=O)(=O)N4CCOCC4)cc3)c2C(N)=O)C1	–	–	–	·	–	–	·	·	·
O=C(CCNS(=O)(=O)c1ccc2c(c1)CCC(=O)N2)NCc1ccc2c(c1)OCO2	–	–	–	2.86	–	–	6928	–	–
CCOC(=O)/C=C1\NC(C)(C)Cc2cc(OC)c(O)cc21	–	–	–	3.96	–	–	8420	–	–
CCCSc1nc2c(cnn2-c2ccccc2)c(=O)[nH]1	–	–	–	10.8	–	–	17784	–	+
COCCNC(=O)c1ccc2c(=O)n(Cc3ccco3)c(SCC(=O)NC3CCCCC3)nc2c1	·	·	·	·	–	·	·	·	·
CCOC(=O)c1[nH]c2ccc(OC)cc2c1NC(=O)c1nonc1C	–	–	–	8.7	–	–	12456	·	+
CNc1cc(-n2nc(C)cc2-c2ccccc2)ncn1	–	–	–	–	–	–	·	·	·
O=C(CSc1nc(-c2ccccc2)c(-c2ccccc2)[nH]1)Nc1nccs1	·	·	·	·	–	·	·	·	·
CSc1ccccc1C(=O)N1CCOCC1	–	–	–	·	–	–	·	·	·
CCOc1ccc(OCC)c(NC(=O)CC2Oc3ccc(C)cc3NC2=O)c1 (stereo not drawn)	–	–	–	2.7	–	–	–	–	–
N#Cc1nc(COc2ccccc2Cl)oc1N1CCCCCC1	–	–	–	–	–	–	·	·	·
Cc1ccc(C2CC2c2n[nH]c(=S)n2-c2ccc(Cl)cc2)cc1 (stereo not drawn)	·	·	·	·	–	·	·	·	·
CCSC(C)CC1C/C(=N/O)c2c(CC)noc2C1 (stereo not drawn)	–	–	·	5.31	–	·	8312	–	–
SMILES	HEK293 NFkB inh	Jurkat viability	M1 agonist	D1 allo mod	hDAT+cocaine	M1 antag	D1 PAM confirm	D1 no dopamine	Isoprot counter
CCCN(CCC)C(=O)c1c(NC(=O)CC)sc2c1CCCCC2	·	·	·	·	–	·	·	·	·
CCNc1nc(Oc2ccc(=O)n(-c3ccccc3)n2)nc(N2CCOCC2)n1	–	–	–	10	–	–	18936	–	+
CC(=O)Nc1ccc(S(=O)(=O)NC(CC(=O)N(C)Cc2ccccc2)C(C)C)cc1 (stereo not drawn)	–	–	–	–	–	–	·	·	·
CCOc1ccc(-c2nnn(CC(=O)Nc3ccccc3OC)n2)cc1OCC	–	–	–	9.38	–	–	19984	–	+
COc1ccc(-c2nc(C#N)c(N3CCOCC3)o2)cc1OC	–	–	–	3.2	–	–	11200	–	+
CCn1c2ccccc2c2nnc(SCCCn3c(=O)[nH]c4ccccc43)nc21	–	–	–	9.59	–	–	10684	–	–
COc1ccc(CN(C(=O)c2ccco2)c2ccc(C)cc2)cc1OC	–	–	–	10	–	–	22164	–	+
COc1ccc(NC(=O)n2nc(OC(=O)c3cccs3)cc2N)cc1	·	·	·	·	–	·	·	·	·
COc1cccc2cc(C(=O)N3CCN(C/C=C/c4ccccc4)CC3)c(=O)oc12	–	–	–	–	–	–	·	·	·
CC(=O)Nc1cccc(Oc2cc(C#N)c(C#N)cc2N2CCCCCC2)c1	–	–	–	9.1	–	–	11784	·	+
Cn1cccc1Cc1nnc(SCC(=O)Nc2ccc(F)cc2)n1-c1ccc(F)cc1	–	–	–	–	–	–	·	·	·
O=C(Cc1cccs1)Nc1ccccc1NC(=O)Cc1cccs1	–	–	–	4.9	–	–	–	–	–
CC(CN1CCN(C)CC1)OC(=O)c1ccccc1 (stereo not drawn)	·	·	·	·	–	·	·	·	·
COC(=O)c1sc2ccccc2c1C(=O)OC	–	–	–	10.3	–	–	9140	–	–
COc1ccc2[nH]cc(C(=O)CN3CCN(C/C=C/c4ccccc4)CC3)c2c1	–	–	–	–	–	–	·	·	·
O=C(Cn1c(CC(=O)N2CCCC2)nc2ccccc21)NCc1ccccc1	–	–	–	–	–	–	·	·	·
COc1cc2c(cc1OC)CN(S(=O)(=O)c1ccc3c(c1)OCCO3)CC2	–	–	–	5.27	–	–	15328	–	+
Nc1nonc1-n1nncc1-c1ccccc1	–	·	–	5.93	–	–	10724	–	+
CC1(C)CC(=O)c2cc(OCC(=O)NCCCN3CCN(c4ccccc4F)CC3)ccc2O1	–	–	–	5.62	–	–	6164	·	+
CCN1C(=O)N[C@@H](CCc2ccccc2)[C@H](C(C)=O)[C@H]1C	·	·	·	·	–	·	·	·	·
Cc1cccc(C(CC(=O)O)n2cccc2)c1 (stereo not drawn)	·	·	·	·	–	·	·	·	·
Cc1cccn2c(=O)c3cc(C(=O)N4CCc5ccccc5C4)n(C)c3nc12	–	–	–	–	·	–	·	·	·
COc1cc(-c2nnc(-c3cccs3)o2)cc(OC)c1OC	–	–	–	–	–	–	·	·	·
CC(C)(C)OC(=O)NCCCCCNC(=O)c1[nH]cnc1C(=O)N[C@@H](Cc1ccccc1)C(=O)OCc1ccccc1	·	·	·	·	–	·	·	·	·
COc1ccc(CNC(=O)c2nnn(Cc3ccc(OC)cc3)c2N)cc1	–	–	–	–	–	–	·	·	·
N#Cc1nc(-c2ccccc2Cl)oc1NCC1CCCO1 (stereo not drawn)	–	–	–	5.68	–	–	10656	–	+
Clc1cccc(Cl)c1-c1nnc2ccc(N3CCOCC3)nn12	–	–	–	–	–	–	·	·	·

Screening data (PubChem)
